Screening data deposited in PubChem BioAssay by several laboratories.
Compounds with a hit are over-represented: about 9.4% of the library has one in this group of screens.
T cruzi inh – T. cruzi replication inhibition; 300,000 tested, 1.4% active; T. cruzi beta-gal in NIH3T3, luminescence, 90 h; inhibition, % (concentration not given with the values); AID 1885;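 active = mean inhibition across valid replicates above about 55%, limit read from the data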;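 also: signal also drops with host cell toxicity which is not excluded here; 0% = plate median of DMSO wells and 100% = zero luminescence signal; higher percent means less beta-gal luminescence so fewer parasites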
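Assay system: NIH/3T3 host cells with β-galactosidase reporter T. cruzi; input: 5,000 host fibroblasts per well; compound: single 50 nL compound addition per well in DMSO; timing: ≥90 h infection period, 3 h prior cell attachment; measured by: GalScreen β-gal luminescence, detergent lysis, 60 min; evaluation: percent inhibition of parasite-derived β-gal signal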
Beta apoptosis – beta cell apoptosis inhibition. INS-1E cytokine-induced death, ATP luminescence, 48 h; percent of positive-control rescue, neutral wells zero. protection from apoptosis, % (concentration not given with the values). 300,000 tested, 0.8% active. AID 435005;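 active = Every replicate reaches about 75%, or at least half do and their mean reaches it too, limit read from the data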;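 also: 0% = cytokine-treated negative control wells and 100% = positive control rescue; higher means more ATP so stronger rescue from cytokine killing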
SKKanGAS inh – blocks kanamycin growth of S. pyogenes SKKanGAS strain. inhibition, % at 7.5 µM. 300,000 tested, 1.3% active. BacTiter-Glo, 6 h. AID 1662;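 active = mean replicate score, as percent of positive control median, at least 50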;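 also: strain carries kanamycin resistance gene driven by streptokinase promoter and grows in 40 µg/ml kanamycin; loss of luminescence reflects streptokinase promoter inhibition or plain growth inhibition; 0% = median of DMSO wells and 100% = positive control at its reference dose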
Lmaj promast – inhibitors of Leishmania major promastigote growth; AID 1063; inhibition, % at 10 µM; 200,000 tested, 9% active; Leishmania major promastigotes, resazurin fluorescence viability; in the data active = inhibition above about 50%;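 also: promastigotes grown with compound for 44 hours at 28 °C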
Mdm2 MdmX PPI – human Mdm2/MdmX binding inhibition; O15151+Q00987; SaOS-2 split-luciferase Mdm2/MdmX complementation, luminescence; inhibition, % at 8 µM; 330,000 tested, 3% active; AID 485346;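 active = inhibition of at least 50% at 8 µM in the primary screen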
Target sequence (O15151 whole entry, looked up): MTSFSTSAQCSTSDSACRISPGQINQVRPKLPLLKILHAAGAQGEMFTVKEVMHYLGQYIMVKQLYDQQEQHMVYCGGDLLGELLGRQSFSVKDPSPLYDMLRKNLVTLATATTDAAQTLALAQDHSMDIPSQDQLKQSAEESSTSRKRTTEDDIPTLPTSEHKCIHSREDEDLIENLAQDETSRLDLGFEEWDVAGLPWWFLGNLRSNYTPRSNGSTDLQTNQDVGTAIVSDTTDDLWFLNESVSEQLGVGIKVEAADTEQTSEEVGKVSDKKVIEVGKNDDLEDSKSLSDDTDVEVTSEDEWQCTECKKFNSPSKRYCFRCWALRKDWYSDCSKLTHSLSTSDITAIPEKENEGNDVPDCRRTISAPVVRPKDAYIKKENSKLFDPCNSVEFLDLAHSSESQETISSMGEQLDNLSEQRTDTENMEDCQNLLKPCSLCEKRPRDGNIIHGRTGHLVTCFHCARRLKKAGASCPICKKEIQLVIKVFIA
Target sequence (Q00987 whole entry, looked up): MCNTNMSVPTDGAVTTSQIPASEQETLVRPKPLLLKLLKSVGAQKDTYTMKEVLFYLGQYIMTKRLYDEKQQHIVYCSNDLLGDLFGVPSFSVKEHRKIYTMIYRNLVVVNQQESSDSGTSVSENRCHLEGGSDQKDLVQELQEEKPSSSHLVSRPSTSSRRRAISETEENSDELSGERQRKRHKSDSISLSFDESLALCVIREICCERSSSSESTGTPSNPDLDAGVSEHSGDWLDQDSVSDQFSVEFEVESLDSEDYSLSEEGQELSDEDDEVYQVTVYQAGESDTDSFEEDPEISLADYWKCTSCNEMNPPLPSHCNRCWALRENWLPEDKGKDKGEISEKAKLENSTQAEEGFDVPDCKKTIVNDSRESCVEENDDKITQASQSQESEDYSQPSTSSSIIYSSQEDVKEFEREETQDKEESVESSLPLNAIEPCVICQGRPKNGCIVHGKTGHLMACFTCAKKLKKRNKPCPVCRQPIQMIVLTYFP
CSC inhib – blocks cancer stem cells. inhibition, % at 7.5 µM. cancer stem cell-like cells viability, luminescence. 300,000 tested, 1.1% active; in the data active = inhibition above about 75%; tested in HMLE shEcad cells
Starred values were filed as active, the others as inactive; x = no result given.

SMILES	T cruzi inh	Beta apoptosis	SKKanGAS inh	Lmaj promast	Mdm2 MdmX PPI	CSC inhib
OC(COc1ccc(F)cc1Cl)CN1CCC(Cc2ccccc2)CC1 (stereo unspecified)	63*	3	7	x	13	23
CCC(=Nc1ccccc1O)C1=C(O)CC(c2ccccc2)CC1=O (stereo unspecified)	-32	-7	3	x	29	45
O=[N+]([O-])c1ccccc1OC/C(=N\O)c1ccccc1	4	-6	6	x	8	-10
COc1cc(NC(=O)Cc2cccc3ccccc23)c(C(=O)O)cc1OC	1	x	17	x	17	x
Cc1ccc(Cl)c2c(N=Nc3ccccc3)c(O)[nH]c12	8	-2	0	x	-84	6
CC(=O)N(C)Cc1ccc(C(=O)CCl)cc1	74*	3	-2	101*	24	-2
COc1ccc(-n2nc(C(C)=O)c(=O)[nH]c2=O)cc1	23	-1	-2	-10	14	-2
O=C(NC1CCCCCC1)c1ccc[nH]c1=S	58*	-4	6	15	-5	3
Cc1noc(C)c1COc1cccc(C(=O)Nc2ccccc2)c1	x	x	x	x	9	x
O=C(CSc1nnc(CNC(=O)c2cccc(C(F)(F)F)c2)o1)NC1CCCC1	6	-8	28	x	-7	-9
CC(=O)c1cccc(NC(=O)C=C(C)C)c1	-21	-36	4	98*	-19	-6
Nc1c2c(nc3ccc(Br)cc13)N(Cc1ccccc1)CC2	-7	1	2	94*	-10	5
Cc1cc(/C=C2\SC(=S)N(Cc3ccco3)C2=O)c(C)n1-c1cccnc1	35	x	14	5	x	x
O=[N+]([O-])c1cc(/C=N/Nc2nc(N3CCCCC3)nc(N3CCCCC3)n2)ccc1O	13	1	3	5	-12	9
CCOC(=O)c1c(C)n(C)c2cc(Br)c(OC)cc12	28	-8	-13	-1	-3	x
CC(=O)OC1COC(OC2C(O)C(C)OC(OC3C(OC4CCC5(C)C(CCC6(C)C5CC=C5C7CC(C)(C)CCC7(C(=O)O)CCC56C)C4(C)CO)OCC(O)C3O)C2O)C(O)C1OC(C)=O (stereo unspecified)	x	107*	x	-13	17	-3
COc1ccc(-c2sc3ccccc3c2C#CCO)cc1	-19	-5	11	x	5	68
COc1cccc(/C=N/Nc2nnc3c(n2)[nH]c2ccccc23)c1OC	5	19	5	x	19	-8
COCCOc1cc(-n2cccc2)c(Cl)cc1Cl	7	1	5	10	18	2
O=C(/C=C/c1c(F)cccc1Cl)NCc1ccco1	3	-4	-7	-4	-1	-3
Cn1nc(N)c2c(-c3ccccc3)c(C#N)c(N)nc21	5	-2	0	0	6	-17
CCOc1ccccc1NC(=O)c1sc2nc(C)nc(N3CCOCC3)c2c1C	11	-10	9	x	-16	-8
O=C1NC(=S)CN1c1ccccc1	-4	-3	6	x	6	-11
COc1ccc(Nc2c3c(nc4ccccc24)CCC3)c(OC)c1	30	15	5	x	47	15
O=C(O)C1C(C(=O)O)C1(c1ccccc1)c1ccccc1 (stereo unspecified)	-17	0	-4	x	-5	2
SMILES	T cruzi inh	Beta apoptosis	SKKanGAS inh	Lmaj promast	Mdm2 MdmX PPI	CSC inhib
C#CCn1c(=NC(=O)c2ccc(S(=O)(=O)N3CCCc4ccccc43)cc2)sc2cc(S(N)(=O)=O)ccc21	55*	1	23	100*	15	x
Cc1nonc1OCCNCCNc1ccc([N+](=O)[O-])cc1Cl	39	x	-5	87*	-13	7
C/C(N)=C(/C#N)C(=O)COC(=O)CC12CC3CC(CC(C3)C1)C2	7	2	0	97*	10	-8
CCCCN(C(=O)c1ccc(S(=O)(=O)N2CCCC2)cc1)C1CCS(=O)(=O)C1 (stereo unspecified)	-3	-3	0	x	16	0
COC(=O)c1cc(NC(=O)CSC2=NCCS2)cc(C(=O)OC)c1	-14	-4	13	3	21	-9
COCc1ccc(C(=O)N2CCCC(C(=O)c3cccc(C(F)(F)F)c3)C2)o1 (stereo unspecified)	4	-11	-3	-4	25	-6
O=C(N/N=C\c1ccc2c(c1)OCO2)c1ccc(Cn2cc(Br)c([N+](=O)[O-])n2)o1	56*	4	6	83*	-10	84*
CCn1c(C)nc2cc(C(=O)N=Nc3c(O)[nH]c4ccccc34)ccc21	-1	6	2	54*	-84	9
CNC(=O)C1CC(=O)N(CCCc2ccccc2)C(=Nc2ccccc2)S1 (stereo unspecified)	0	-2	7	55*	4	-11
CCC(CO)n1c(SCc2cc([N+](=O)[O-])cc3c2OCOC3)nc2ccccc2c1=O (stereo unspecified)	4	1	16	81*	18	-1
Cc1ccc(-c2cc(C(=O)Nc3ccc(S(=O)(=O)Nc4cc(C)on4)cc3)c3ccccc3n2)c(C)c1	-14	-4	54*	-6	12	8
O=C(NCc1ccco1)c1cc2n(n1)C(C(F)(F)F)CC(c1ccc(Cl)c(Cl)c1)N2 (stereo unspecified)	55*	0	41	-7	27	46
CC(CCc1ccccc1)NC(=O)Cc1ccc([N+](=O)[O-])cc1 (stereo unspecified)	-5	3	-11	65*	12	5
Cc1ccccc1-c1nnn(CC(=O)N2CCN(S(=O)(=O)c3ccc(Cl)cc3)CC2)n1	15	-4	-2	53*	6	-16
CCCCCc1ccc(-c2ccc(/C=C/C(=O)O)cc2)nc1	0	-3	12	47	2	9
O=C(Cn1c(=O)oc2cc(S(=O)(=O)N3CCCC3)ccc21)N1CCN(c2ccccc2)CC1	-10	-3	3	100*	-12	2
CCOC(=O)C1=C(C)N(CC(C)C)C(=O)/C1=C\c1ccc(OCC(=O)Nc2ccccc2)cc1	9	-1	19	81*	19	40
COc1ccc(C2/C=C\CN(C(=O)c3ccccc3)[C@H](Cc3ccccc3)C(=O)N2Cc2ccc(F)cc2)cc1 (stereo partly specified)	16	94*	18	x	31	26
O=C(COc1ccccc1)Nc1nc(-c2ccc(S(=O)(=O)N3CCOCC3)cc2)cs1	-4	6	9	15	10	9
COc1ccccc1OCC(=O)NC1CCCCCC1	11	0	-1	-3	-10	3
Cc1cc(C)c2nc(SCCc3ccccc3)nc(C)c2c1	21	-5	71*	6	-9	-2
O=C(COC(=O)c1ccc(Cl)c(S(=O)(=O)N2CCc3ccccc3C2)c1)Nc1ncc(Cl)cc1Cl	0	-9	15	81*	-37	-12
O=S(=O)(Nc1nc2ccccc2nc1N1CCc2ccccc2C1)c1ccc(Br)cc1	x	-3	x	13	x	36
COc1cccc(-n2nc(-c3ccnn3-c3ccc(F)cc3)c(=O)n(C)c2=O)c1	15	-5	-3	52*	20	-8
Cc1ccc2c(COC(=O)C3CC(=O)N(c4ccc5c(c4)OCCO5)C3)cc(=O)oc2c1 (stereo unspecified)	x	-1	x	x	30	-24
